Reference: ChEMBL document CHEMBL1143734, “Design, synthesis, binding, and molecular modeling studies of new potent ligands of cannabinoid receptors” (Bioorg Med Chem, 2007)

Columns and labels:
[1] = target: T1, Fatty-acid amide hydrolase 1 (Rattus norvegicus, UniProt P97612); assay: Inhibition of rat brain FAAH assessed as inhibition of [14C]anandamide hydrolysis
T1 sequence (P97612 whole entry): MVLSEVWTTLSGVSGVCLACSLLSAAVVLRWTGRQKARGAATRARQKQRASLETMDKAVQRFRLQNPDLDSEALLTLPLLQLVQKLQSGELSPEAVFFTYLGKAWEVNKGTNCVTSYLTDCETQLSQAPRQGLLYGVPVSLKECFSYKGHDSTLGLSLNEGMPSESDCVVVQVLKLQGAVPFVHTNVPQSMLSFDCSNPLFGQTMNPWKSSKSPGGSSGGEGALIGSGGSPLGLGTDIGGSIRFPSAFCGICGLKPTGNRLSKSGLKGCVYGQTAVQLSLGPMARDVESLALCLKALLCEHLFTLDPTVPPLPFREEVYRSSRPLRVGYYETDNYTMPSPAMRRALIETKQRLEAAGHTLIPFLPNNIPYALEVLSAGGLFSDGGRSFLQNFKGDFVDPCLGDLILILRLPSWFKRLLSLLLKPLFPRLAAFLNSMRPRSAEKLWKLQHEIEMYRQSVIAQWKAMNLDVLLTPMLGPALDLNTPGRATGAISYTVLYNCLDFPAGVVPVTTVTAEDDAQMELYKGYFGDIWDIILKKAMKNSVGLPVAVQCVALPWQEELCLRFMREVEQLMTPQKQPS
Method in brief: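 Rat brain membranes incubated with [14C]anandamide (6 µM) and increasing compound concentrations in 50 mM Tris–HCl, pH 9, for 30 min at 37 °C. Mixture extracted with 2 volumes CHCl3/CH3OH (2:1). [14C]ethanolamine in the aqueous phase counted by scintillation. IC50 is the mean of n = 3 experiments.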

Cannabinoid receptor 1 [2] = target: T2, Cannabinoid receptor 1 (Homo sapiens, UniProt P21554); assay: (§1) Displacement of [3H]CP-55940 from human CB1 receptor expressed in HEK cells; format: cell-based, HEK293
T2 sequence (P21554 whole entry): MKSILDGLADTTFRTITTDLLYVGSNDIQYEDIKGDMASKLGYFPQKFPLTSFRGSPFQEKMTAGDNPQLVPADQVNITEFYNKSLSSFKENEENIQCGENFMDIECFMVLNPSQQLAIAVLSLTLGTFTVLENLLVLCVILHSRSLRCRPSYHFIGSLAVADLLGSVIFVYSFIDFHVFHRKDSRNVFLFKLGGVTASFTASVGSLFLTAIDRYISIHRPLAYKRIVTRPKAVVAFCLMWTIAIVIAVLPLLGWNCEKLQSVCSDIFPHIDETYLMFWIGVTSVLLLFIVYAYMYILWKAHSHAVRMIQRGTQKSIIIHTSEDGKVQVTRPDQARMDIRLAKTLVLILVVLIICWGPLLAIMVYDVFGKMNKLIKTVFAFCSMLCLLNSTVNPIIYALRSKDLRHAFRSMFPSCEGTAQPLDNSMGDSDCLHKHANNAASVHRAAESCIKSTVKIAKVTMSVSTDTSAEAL

Cannabinoid receptor 2 = Cannabinoid receptor 2 (Homo sapiens, UniProt P34972); assay: Displacement of [3H]CP-55940 from human CB2 receptor expressed in HEK cells; format: cell-based, HEK293
Sequence of Cannabinoid receptor 2 (P34972 whole entry): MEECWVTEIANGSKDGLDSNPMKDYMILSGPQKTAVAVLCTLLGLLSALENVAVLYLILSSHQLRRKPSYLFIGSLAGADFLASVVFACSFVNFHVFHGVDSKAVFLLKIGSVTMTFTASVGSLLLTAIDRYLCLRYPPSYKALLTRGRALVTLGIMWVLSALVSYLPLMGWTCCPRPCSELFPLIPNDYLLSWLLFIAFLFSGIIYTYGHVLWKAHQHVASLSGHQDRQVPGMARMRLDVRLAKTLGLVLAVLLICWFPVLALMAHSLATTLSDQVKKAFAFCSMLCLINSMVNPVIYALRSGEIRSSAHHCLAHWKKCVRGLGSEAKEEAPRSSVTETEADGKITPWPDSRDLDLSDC
Method in brief: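 Preliminary screen at 5, 10 and 25 µM, then a complete displacement curve if binding fell by >50% at 10 µM. IC50 converted to Ki using Cheng–Prusoff. Mean of 3 separate experiments.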

[3] = target: Cannabinoid receptor (Homo sapiens) (UniProt P34972+P21554); assay: Selectivity for human CB1 receptor over human CB2 receptor; format: protein assay
Sequence of Cannabinoid receptor (Homo sapiens) (P21554 whole entry, looked up): as the sequence (P21554 whole entry) above
Sequence of Cannabinoid receptor (Homo sapiens) (P34972 whole entry, looked up): as the sequence (P34972 whole entry) above

Cannabinoid receptor 1 [4] = target: T2, Cannabinoid receptor 1; assay: as §1; format: cell-based, HEK293; remark: listed apart in the source
Method in brief: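 Membranes from HEK cells transfected with human CB1. Screen at 5, 10 and 25 µM, then full dose–response for compounds displacing >50% at 10 µM. […] Ki derived from IC50 by Cheng–Prusoff. Means of n = 3 separate experiments.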

CCCCCc1cc(O)cc(OCCCCCCCC(=O)NCCO)c1 was tested, and the IC50 [1] was > 50 µM, the Ki (Cannabinoid receptor 1 [2]) was 0.13 µM and the Ki (Cannabinoid receptor 2) was 0.39 µM.

In the case of CCCCCc1cc(O)cc(OCCCCCCCC(=O)NC2CC2)c1, the IC50 [1] is reported as > 50 µM, the Ratio Ki [3] is reported as 0.33 and the Ki (Cannabinoid receptor 1 [2]) is reported as 0.016 µM. It also gave a Ki (Cannabinoid receptor 2) of 0.039 µM.

For CCCCCCc1ccc(OCCCCCCCCCCC(=O)NCC2CC2)cc1O, the IC50 [1] was > 50 µM, the IC50 (Cannabinoid receptor 1 [4]) was > 10 µM and the Ki (Cannabinoid receptor 2) was 2.9 µM.

CCCCCCc1ccc(OCCCCCCCCCCC(=O)NCc2ccc(OC)c(O)c2)cc1O was tested, and the IC50 [1] was > 50 µM, the IC50 (Cannabinoid receptor 1 [4]) was > 10 µM and the Ratio Ki [3] was 1.3. The IC50 (Cannabinoid receptor 2) was > 10 µM.

In the case of CCCCCCc1c(O)cccc1OCCCCCCCCCCC(=O)NCc1ccc(OC)c(O)c1, the IC50 [1] is reported as 50 µM, the Ki (Cannabinoid receptor 1 [2]) is reported as 2.82 µM and the Ki (Cannabinoid receptor 2) is reported as 2.1 µM.

Work on CCCCCc1cc(O)cc(OCCCCCCCCCCC(=O)NCc2ccc(OC)c(O)c2)c1 yielded an IC50 [1] of 10 µM, a Ratio Ki [3] of 1.3 and a Ki (Cannabinoid receptor 1 [2]) of 2.1 µM. The Ki (Cannabinoid receptor 2) was 1.65 µM.

For CCCCCc1cc(O)cc(OCCCCCCCCCCC(=O)NCCc2ccc(O)c(O)c2)c1, the Ki (Cannabinoid receptor 1 [2]) was 0.56 µM and the IC50 (Cannabinoid receptor 2) was > 10 µM.

For CCCCCCc1ccc(OCCCCCCCCCCCC(=O)NC2CC2)cc1O, the IC50 [1] was > 50 µM, the IC50 (Cannabinoid receptor 1 [4]) was > 10 µM and the Ki (Cannabinoid receptor 2) was 3.94 µM.

In the case of CCCCCCc1ccc(OCCCCCCCC(=O)NCCO)cc1O, the IC50 [1] is reported as 50 µM, the Ratio Ki [3] is reported as 0.08 and the Ki (Cannabinoid receptor 1 [2]) is reported as 0.19 µM. The Ki (Cannabinoid receptor 2) was 2.4 µM.

Compound CCCCCc1cc(O)cc(OCCCCCCCCCCCC(=O)NC2CC2)c1 has an IC50 [1] of 50 µM, a Ratio Ki [3] of 2.4 and a Ki (Cannabinoid receptor 1 [2]) of 0.75 µM. It also gave a Ki (Cannabinoid receptor 2) of 0.31 µM.

With CCCCCc1cc(O)cc(OCCCCCCCCCCC(=O)NCC2CC2)c1 the IC50 [1] was > 50 µM, the Ratio Ki [3] was 6.4 and the Ki (Cannabinoid receptor 1 [2]) was 0.51 µM. The Ki (Cannabinoid receptor 2) was 0.08 µM.

For CCCCCc1cc(O)cc(OCCCCCCCCCCCC(=O)NCCO)c1, the IC50 [1] was > 50 µM, the Ratio Ki [3] was 1.5 and the Ki (Cannabinoid receptor 1 [2]) was 0.06 µM. It also gave a Ki (Cannabinoid receptor 2) of 0.039 µM.

CCCCCCc1ccc(OCCCCCCCCCCC(=O)NCCc2ccc(O)c(O)c2)cc1O was tested, and the IC50 (Cannabinoid receptor 1 [4]) was > 10 µM and the IC50 (Cannabinoid receptor 2) was > 10 µM.

With CCCCCCc1c(O)cccc1OCCCCCCCC(=O)NC1CC1 the IC50 [1] was 50 µM, the Ratio Ki [3] was 0.17 and the Ki (Cannabinoid receptor 1 [2]) was 0.31 µM. For the same compound, the Ki (Cannabinoid receptor 2) was 1.8 µM.

For CCCCCCc1ccc(OCCCCCCCCCCCC(=O)NCCO)cc1O, the IC50 [1] was 10 µM, the IC50 (Cannabinoid receptor 1 [4]) was > 10 µM and the IC50 (Cannabinoid receptor 2) was > 10 µM.

CCCCCCc1c(O)cccc1OCCCCCCCC(=O)NCCO showed an IC50 [1] of 25 µM, a Ratio Ki [3] of 0.07 and a Ki (Cannabinoid receptor 1 [2]) of 0.26 µM. For the same compound, the Ki (Cannabinoid receptor 2) was 3.94 µM.

In the case of CCCCCCc1ccc(OCCCCCCCC(=O)NC2CC2)cc1O, the IC50 [1] is reported as > 50 µM, the Ratio Ki [3] is reported as 0.2 and the Ki (Cannabinoid receptor 1 [2]) is reported as 0.056 µM. For the same compound, the Ki (Cannabinoid receptor 2) was 0.28 µM.
